Only some compounds are listed: those with a hit (about 9.6% of all), similar ones and a draw of the others.
BaF3 parental – parental Ba/F3 cell viability inhibition, counter-screen for JAK2V617F inhibitor project, murine pro-B, CellTiter-Glo luminescence | 220,000 tested, 1.1% active | inhibition, % at 5.6 µM | CellTiter-Glo ATP luminescence;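 active = inhibition above a per-campaign cutoff, the mean inhibition of all tested compounds plus 3 SD, cut at about 27% in these data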
MT stabilize HCS – microtubule stabilizers in HeLa cells, primary screen, imaging, high-content imaging. % tubulin-high responders, % at 10 µM. HeLa tubulin immunostaining HCS, 24 h; share of cells brighter than vehicle mean+2SD. 200,000 tested, 0.83% active;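 active = plate Z-score above 3 for both tubulin-high and condensed-nucleus cell shares, with cell loss under 80%, at 10 µM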;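 note: anti alpha tubulin signal scored within the nucleus-defined area of each cell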
APP transl inh – inhibitors of APP translation via 5'UTR reporter, primary screen, APP 5'UTR luciferase, SH-SY5Y cells | inhibition, % at 2 µM | AID 1285, 2008 | 190,000 tested, 0.82% active | SH-SY5Y APP 5'UTR-luciferase reporter, luminescence;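 active = inhibition above a set limit, derived from the sample mean plus 3 SD, cut at about 45% in these data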
Ba/F3 V617F tox – reduced viability of JAK2V617F-dependent Ba/F3 cells, primary screen, JAK2V617F inhibitor project, cell-based, Ba/F3 EpoR-JAK2V617F, luminescence; ATP luminescence; inhibition, % at 5.6 µM; 220,000 tested, 1.1% active; AID 1446, 2008;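 active = inhibition above the campaign mean plus 3 SD over all tested compounds, cut at about 24% in these data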;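 note: cytokine-independent growth of Ba/F3 cells driven by EpoR plus mutant JAK2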
Lmaj promast – Leishmania major promastigote growth inhibition, primary screen. Leishmania major promastigotes, resazurin fluorescence viability. inhibition, % at 10 µM. 200,000 tested, 9% active. AID 1063, 2008; in the data active = inhibition above about 50%;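 note: promastigotes grown with compound for 44 hours at 28 °C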
b-catenin transl – modulators of beta-catenin nuclear translocation, primary screen, imaging, HeLa cells, immunofluorescence, high-content | nuclear translocation activity, % at 5 µM | 190,000 tested, 0.3% active;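 active = nuclear translocation activity above 50% at 5 µM, with a well cell count of 50 or more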;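 note: per-cell ratio of nuclear to cytoplasmic median beta-catenin stain intensity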
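Test system: HeLa cells, endogenous beta-catenin; Compound: single 5 µM dose plus 0.02–20 µM confirmation series; Times: compound exposure 24 h at 37°C; Signal: fluorescence imaging of beta-catenin antibody stain plus DAPI; Read-out: % activation, nuclear-to-cytoplasmic median beta-catenin signal ratio per cell.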
Large screens that a line does not name were inactive.

Cc1ccc(NC(=O)C2CCN(S(=O)(=O)c3ccc(F)cc3)CC2)cc1	Lmaj promast 99.4
O=C(CN(C1CCCCC1)C1CCCCC1)N1CCc2ccccc2C1	Lmaj promast 64.3
CC(C)(C)NCC(=O)N/N=C/c1ccc(OCc2ccccc2)cc1	none
O=C(COC(=O)c1ccc(Br)o1)Nc1cccc(S(=O)(=O)N2CCCCCC2)c1	none
COc1ccc(N2CC(O)=C(c3nc4ccccc4s3)C2=N)cc1	none
NNc1nc2ccc(Cl)cc2s1	none
COc1cc(/C=C(\C#N)c2nc3ccccc3[nH]2)c([N+](=O)[O-])cc1OCc1ccccc1	Lmaj promast 90
O=C1CSC(c2cn(-c3ccccc3)nc2-c2ccc3c(c2)OCCO3)N1CCN1CCOCC1 (centres undefined)	none
CCC(C)NC(=O)c1ccccc1-c1nc2ccccc2[nH]1 (centres undefined)	none
CCC(=O)N(CC)C1=C(O)c2ccccc2C(=O)C1=O	none
O=C(O)CCC(=O)Nc1ccccc1C(=O)NCc1ccco1	none
Cc1cccc(NCC(=O)N/N=C/c2cccc(Br)c2)c1	none
CCCCCCn1nc(C(=O)Nc2nc3c(s2)CCCC3)c2ccccc2c1=O	Lmaj promast 50.4
c1ccc(-c2nnc(CSc3ccc4c(c3)OCCO4)o2)cc1	none
CCC(C)OC(=O)C[N+](C)(C)CCOC1CC2CCC1(C)C2(C)C (centres undefined)	BaF3 parental 74, Ba/F3 V617F tox 82, Lmaj promast 96
COc1cc(C(=O)O/N=C2/C=CC(=O)C(C)=C2C)cc(OC)c1OC	Lmaj promast 100
CC(C)(C)CC(C)(C)N1CNC(=S)NC1	none (no result: MT stabilize HCS, APP transl inh, Lmaj promast)
CCOc1ccc(/C=N/Nc2cc(=O)n(C)c(=O)n2C)cc1	Lmaj promast 70.8
CC(Oc1ccccc1)C(=O)NC1CCN(Cc2ccccc2)CC1 (centres undefined)	Lmaj promast 91
O=C(CSc1ccccn1)Nc1nncs1	none
CCOC(=O)NC(N(O)c1cccc(Cl)c1)C(Cl)(Cl)Cl (centres undefined)	none (no result: MT stabilize HCS, APP transl inh, Lmaj promast)
CCOc1ccc(-n2c(-c3ccc(Cl)cc3)c[n+]3c2SCC3)cc1	BaF3 parental 74, Ba/F3 V617F tox 70, Lmaj promast 100
COc1ccc(NC(=O)CN(c2ccc([N+](=O)[O-])cc2)S(=O)(=O)c2ccccc2)cc1	MT stabilize HCS 14.2
COc1cc([N+](=O)[O-])ccc1NC(=O)CCN1C(=O)C2C3CCC(C3)C2C1=O (centres undefined)	Lmaj promast 55.7 (no result: b-catenin transl)
O=C1CSC(c2nn(-c3ccccc3)cc2-c2cc3ccccc3oc2=O)N1Cc1ccco1 (centres undefined)	Lmaj promast 52
CCCC(=O)Nc1ccccc1-c1nnc(SC)[nH]c1=O	none (no result: b-catenin transl)
COc1ccc(C(NC(C)=O)c2c(O)ccc3ccccc23)cc1OC (centres undefined)	none
Cc1cc(C)nc(NC(=NCCc2c[nH]c3ccccc23)NC(=O)c2ccco2)n1	none
Clc1ccc2nc(C3CCN(Cc4nnnn4C4CCCCC4)CC3)[nH]c2c1	none
O=C(CN1CCCCC1)Nc1ccc(S(=O)(=O)N2CCOCC2)cc1	Lmaj promast 96.8
O=C(C[n+]1cccc(CNC(=O)c2ccc(OC(F)F)cc2)c1)Nc1cccc(C(F)(F)F)c1	none
O=[N+]([O-])c1cc(C(F)(F)F)cc([N+](=O)[O-])c1NCCNC(=S)Nc1cccc(F)c1	none (no result: MT stabilize HCS, APP transl inh, Lmaj promast)
COc1ccccc1CCNC(=O)Cc1cccs1	none (no result: MT stabilize HCS, APP transl inh, Lmaj promast)
COc1ccc(C(CNC(=O)COc2ccc(Br)cc2F)N2CCCC2)cc1 (centres undefined)	none
COc1ccccc1OCCn1cc(/C=C(\C#N)C(=O)NCc2ccco2)c2ccccc21	Lmaj promast 53
Cc1cc(/C=C2\SC(=Nc3ccccc3)NC2=O)c(C)n1-c1ccc(S(N)(=O)=O)cc1	BaF3 parental 63, APP transl inh 53, Ba/F3 V617F tox 28 (no result: b-catenin transl)
CN(Cc1ccccc1)S(=O)(=O)c1ccc(C(=O)Nc2nnc(C3CC3)o2)cc1	Lmaj promast 99.2
Cn1cc(C2CC(c3ccccc3)=NN2C(=O)c2ccccc2)c2ccccc21 (centres undefined)	MT stabilize HCS 24.1
COc1ccccc1C1CC(c2ccc(NS(C)(=O)=O)cc2)=NN1C(=O)c1ccccc1 (centres undefined)	Lmaj promast 77.0
CN(C)CC/C=C1/c2ccccc2COc2ccccc21	none (no result: MT stabilize HCS, APP transl inh, Lmaj promast)
Cn1cc([N+](=O)[O-])c(C(=O)Nc2nc(-c3ccc(Cl)cc3)cs2)n1	BaF3 parental 28, APP transl inh 96
COc1ccc(/C=N/NC(=O)C2COc3ccccc3O2)cc1OC (centres undefined)	none
COc1ccccc1-c1nnc2sc(-c3cc4ccccc4o3)nn12	BaF3 parental 80, Ba/F3 V617F tox 88, b-catenin transl 94
CC/C(=N\NC(=O)c1ccncc1)C12CC3CC(CC(C3)C1)C2	APP transl inh 52, Lmaj promast 89
O=C(NCCCN1CCOCC1)C1Cc2c(ccc3ccccc23)O1 (centres undefined)	Lmaj promast 69
CC1Cc2ccccc2N1C(=O)C1CCCCN1S(=O)(=O)c1ccccc1 (centres undefined)	none
Cc1ccc(C)[n+](CC(=O)c2ccc(-c3ccccc3)cc2)c1	Lmaj promast 70.0
Cc1ccc(C(=O)NCC(=O)OCC(=O)NC2CCS(=O)(=O)C2)cc1C (centres undefined)	Lmaj promast 52
COc1ccc(-c2[nH]ncc2Oc2ccccc2OC)c(O)c1	none (no result: b-catenin transl)
O=[N+]([O-])c1ccc(S(=O)(=O)CC(CN2CCCCC2)N2CCCCC2)cc1 (centres undefined)	Lmaj promast 101
O=C(Cn1nc([N+](=O)[O-])nc1Br)NC(c1ccccc1)c1ccccc1	Lmaj promast 78.6
CCOc1ccccc1CN1CCC(CO)(CCOc2ccccc2)CC1	none
COc1cccc(CNn2c(-c3cccc(C)c3)nc3ccccc3c2=O)c1O	Lmaj promast 53.9
CCCCCCC(C)n1[nH]c(=O)cc1N (centres undefined)	none (no result: MT stabilize HCS, APP transl inh, Lmaj promast)
CCN(CC)CCNc1ncnc2c1[nH]c1ccc(OC)cc12	none (no result: b-catenin transl)
Cc1sc(-n2c(C)cc(/C=C3\SC(=S)NC3=O)c2C)c(C#N)c1C	b-catenin transl 79.7
CC(C)CNS(=O)(=O)c1ccc(CCC(=O)NC2CCCC2)cc1	none
O=C(N/N=C/c1ccc(N2CCOCC2)cc1)c1ccccc1OCCOc1ccccc1	Lmaj promast 61
COc1cccc(N2CC(O)=C(c3nc4ccccc4s3)C2=N)c1	BaF3 parental 81, APP transl inh 88, Ba/F3 V617F tox 76 (no result: MT stabilize HCS)
Cn1c(=O)c(=O)n(C)c2cc(S(=O)(=O)N3CCC(N4CCCCC4)CC3)ccc21	none (no result: b-catenin transl)
COc1ccc(-c2cc(C(F)(F)F)nc(SCC(=O)N(C)Cc3cn(C)nc3C)n2)cc1OC	none
O=C(c1ccco1)N1N=C(c2ccccc2)CC1c1ccc2nccnc2c1 (centres undefined)	none (no result: MT stabilize HCS, APP transl inh, Lmaj promast)
C=CCc1ccccc1OCCNCc1ccccc1	Lmaj promast 70.9
COc1ccccc1NC(=S)N(Cc1ccc(C)cc1)Cc1ccccn1	Lmaj promast 91 (no result: b-catenin transl)
COC(=O)CSC(=S)N1C(C)CCCC1C (centres undefined)	none
COc1cc(C2C=C(c3cccs3)Nc3ncnn32)cc(OC)c1OC (centres undefined)	b-catenin transl 119
CCOc1ccccc1NC(=O)c1ccccc1NS(C)(=O)=O	none
NNC(=O)c1ccc(COCC(F)(F)F)cc1	none (no result: MT stabilize HCS, APP transl inh, Lmaj promast)
CCn1nc(NC(=O)C2CCCO2)c2cc3cccc(C)c3nc21 (centres undefined)	none (no result: MT stabilize HCS, APP transl inh, Lmaj promast)
Cc1ccc(-c2nc(NC(=O)c3nn(C)cc3[N+](=O)[O-])sc2C)cc1C	BaF3 parental 85, APP transl inh 96, Ba/F3 V617F tox 92
CNC1=C(N(C(C)=O)c2ccc(Br)cc2)C(=O)c2ccccc2C1=O	BaF3 parental 102, APP transl inh 55, Ba/F3 V617F tox 100, Lmaj promast 99
Cn1c(=O)c2c(nc(NCCCN3CCOCC3)n2Cc2ccc(Cl)c(Cl)c2)n(C)c1=O	Lmaj promast 99 (no result: b-catenin transl)

Compound activity (PubChem BioAssay)
